# Compounds with a hit are over-represented: about 2.7% of the library has one in this group of screens.
# ASAP1 inh = inhibitors of human ASAP1 ArfGAP activity, primary screen, biochemical, fluorescence polarization. Arf-GAP with SH3 domain, ANK repeat and PH domain-containing protein 1 (Homo sapiens), …. 0.19% of 360,000 active. ASAP1-stimulated ARF1 GTP hydrolysis, GDP FP detection. inhibition, % at 16.5 µM; in the data active = inhibition above about 25%
# ARFGAP1 inhibitor = inhibitors of rat ARFGAP1 GAP activity, primary screen, biochemical, fluorescence polarization, GDP tracer | ADP-ribosylation factor GTPase-activating protein 1 (Rattus norvegicus), Q62848 | Arfgap1-stimulated ARF1 GTP hydrolysis, GDP FP detection | inhibition, % at 16.5 µM | 0.26% of 360,000 active;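 active = inhibition above a per-plate limit, mean inhibition of low control wells plus 3 SD, cut at about 25% in these data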
# Target sequence (Q62848 1-136 limits assumed): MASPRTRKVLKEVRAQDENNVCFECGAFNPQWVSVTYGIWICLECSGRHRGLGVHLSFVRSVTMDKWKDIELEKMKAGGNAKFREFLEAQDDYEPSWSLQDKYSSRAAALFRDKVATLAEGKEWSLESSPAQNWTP
#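 Material – truncated rat Arfgap1 GAP domain · Buffer or medium – HEPES-based buffer, pH 7.5 · Reagent – human ARF1(Δ1-17)-GTP substrate · Dosing – 16.5 µM single point, 1.26% DMSO · Schedule – GTP hydrolysis reaction 2 h at 25 °C · Technique – GDP detection by fluorescence polarization · Benchmarks – No-Arfgap1 wells (100%) versus DMSO full-reaction wells (0%) · Repeats – single replicate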
# bovine MsrA act = bovine MsrA enzyme activators, primary screen, biochemical, absorbance, HTS; Methionine sulfoxide reductase A (Bos taurus); purified bovine MsrA, absorbance read-out; activation, % at 10.6 µM; 0.3% of 360,000 active; AID 602163, 2012; in the data active = activation above about 7.5%
# Rev-erbA mod = modulators of Rev-erb alpha DNA binding, primary screen, biochemical, FITC-DNA, fluorescence polarization, uHTS. Nuclear receptor subfamily 1 group D member 1 (Homo sapiens), P20393. Rev-erbα–FITC-DNA binding, 90 min. activity, % at 10 µM. 0.79% of 370,000 active;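 active = activity above about 14%, limit read from the data; passing the limit was not always enough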
# MsrA inhibitor = bovine MsrA enzyme inhibitors, primary screen, biochemical, absorbance, HTS; Methionine sulfoxide reductase A (Bos taurus); purified bovine MsrA, absorbance read-out; AID 651718, 2012; inhibition, % at 15.5 µM; 0.75% of 360,000 active
# sPLA2-III inh = human group III sPLA2 inhibitors, primary screen, biochemical, QFRET, BODIPY PC-A2 liposome substrate | Group 3 secretory phospholipase A2 (Homo sapiens), Q9NZ20 | QFRET BODIPY PC-A2 liposome hydrolysis, fluorescence | inhibition, % at 12.2 µM | 0.56% of 370,000 active | AID 743126, 2013;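 active = inhibition above mean plus 3 SD of compounds lying within the high and low control bounds, cut at about 19% in these data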
# Target sequence (Q9NZ20 whole entry, looked up): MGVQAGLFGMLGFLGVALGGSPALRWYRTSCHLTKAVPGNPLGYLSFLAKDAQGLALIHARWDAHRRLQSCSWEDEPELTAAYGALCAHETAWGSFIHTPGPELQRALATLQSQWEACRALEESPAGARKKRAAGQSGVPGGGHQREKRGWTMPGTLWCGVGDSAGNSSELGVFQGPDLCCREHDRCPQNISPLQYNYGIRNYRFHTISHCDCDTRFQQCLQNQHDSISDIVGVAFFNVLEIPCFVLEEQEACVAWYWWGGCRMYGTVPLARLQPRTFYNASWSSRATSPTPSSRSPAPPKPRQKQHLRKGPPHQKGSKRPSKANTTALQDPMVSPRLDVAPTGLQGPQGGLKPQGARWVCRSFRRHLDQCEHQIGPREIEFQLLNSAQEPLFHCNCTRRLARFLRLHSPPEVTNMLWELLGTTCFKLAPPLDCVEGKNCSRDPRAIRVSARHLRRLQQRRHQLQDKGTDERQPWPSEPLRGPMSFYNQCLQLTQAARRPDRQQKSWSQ
# MsrA conf = bovine MsrA inhibitors, retest, confirmation, biochemical, absorbance, HTS; shares compounds with MsrA inhibitor; purified bovine MsrA, absorbance read-out; inhibition, % at 15.5 µM; 41% of 2,300 active;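 note: coupled to thioredoxin reductase with NADPH and selenocystamine and DMSO as substrate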
# A number is an active result; . = inactive; / = no result given; ! = a repeat was not active. Cut-off read from the data, not from the text of the source, unless noted: active = inhibition above about 4.5%; inactive = the rest.
SMILES,ASAP1 inh,ARFGAP1 inhibitor,bovine MsrA act,Rev-erbA mod,MsrA inhibitor,sPLA2-III inh,MsrA conf
CCN1CCCCC(NC(=O)COCc2ccccc2)C1=O (centres undefined),/,/,/,.,/,.,/
C/C(=N/O)c1cc(C(C)(C)C)c(O)c(C(C)(C)C)c1,.,.,.,.,11.9,.,11.4
COCCNC(=S)N(CCO)Cc1cc2cc3c(cc2[nH]c1=O)OCO3,.,.,.,.,5.1,.,5.1
CC(=O)[C@@]12O[C@](C)(c3ccccc3)O[C@@H]1CC1C3CCC4=CC(=O)CC[C@]4(C)C3CC[C@@]12C (some centres undefined),/,/,/,.,/,/,/
COc1ccc(/C(C)=N/NC(=O)Cc2cc(=O)[nH][nH]2)cc1OC,/,/,/,.,/,.,/
COc1cc(/C=N/Nc2cc(C)nc(N)n2)ccc1O,.,.,.,.,6.8,.,5.2
CCOC(=O)C1=C(C)NC(C)=C(C(=O)OCC)C1C(=O)OCC(=O)NC,.,.,.,.,11,.,.
COc1cc(/C=N/NC(=O)c2cn(-c3cccc(C)n3)cn2)ccc1O,.,.,.,.,4.7,.,.
Cc1[nH]c2ccccc2c1/C=N/NC(=O)c1cc(-c2cccs2)[nH]n1,.,.,.,.,4.7,.,.
C(=N\Nc1ccc2nncn2n1)/c1ccco1,.,.,.,.,.,.,/
COc1cc(/C=N/NC(=O)C(=O)Nc2ccccn2)ccc1O,.,.,.,.,5.3,.,5.0
COc1cc(/C=N/NC(=O)c2cc[n+]([O-])cc2)ccc1O,.,.,.,.,7.5,.,5.2
CC(=O)N1CCc2cc(S(=O)(=O)NC3CCN(C(=O)OCc4ccccc4)CC3)ccc21,/,/,/,.,/,.,/
Cc1cc(O)c(C(C)C)cc1N=Cc1ccc(N(C)C)cc1,.,.,.,.,4.9,.,.
COc1cc(/C=C2\SC(=O)N(c3cccc(Cl)c3)C2=O)cc([N+](=O)[O-])c1O,.,.,.,.,.,.,/
Cc1cccc(C)c1NC(=O)c1nc(S(=O)(=O)Cc2ccccc2)ncc1Cl,.,.,.,.,.,.,/
C=CCn1c(SCc2cc(C(C)=O)ccc2OCC)nc2ccccc2c1=O,.,.,.,.,.,.,/
Cc1cccc(/N=C/c2c(O)[nH]c3ccccc23)n1,.,.,.,.,.,.,/
Cc1ccc(NC(=O)C(OC(=O)c2ccc(F)cc2)c2ccccc2)cc1Cl (centres undefined),.,.,.,.,.,.,/
COc1ccc(/C([O-])=C(/C(=S)Nc2ccc(C)c(C)c2)n2c[n+](C)c3ccccc32)cc1OC,.,.,.,/,4.8,.,.
C=CCn1cnnc1SCC(=O)N(C)CC1COc2ccccc2O1 (centres undefined),.,.,.,.,.,.,/
N#CCCSc1nc(N2CCOCC2)c2c(c1C#N)CCCC2,.,.,.,.,18.2,.,15.0
c1ccc(N2CCOCCOCCOCCOCC2)cc1,.,.,.,.,.,.,/
COc1ccc2c(c1)CN1C(=O)N(Cc3ccc(F)cc3)S(=O)(=O)CC21 (centres undefined),/,/,/,.,/,.,/
CSc1nc(N2CCOCC2)c2c(c1C#N)CCCCC2,.,.,.,.,5.5,.,.
SMILES,ASAP1 inh,ARFGAP1 inhibitor,bovine MsrA act,Rev-erbA mod,MsrA inhibitor,sPLA2-III inh,MsrA conf
O=C(c1ccccc1)c1ccc(O)cc1O,.,.,.,.,5.6,.,.
CCn1c(SCC(=O)N2CCCCC2C)nnc1-c1ccco1 (centres undefined),.,.,.,.,.,.,/
O=C(/C=C/c1ccc(O)c(O)c1)OC1C(O)CC(OC(=O)/C=C/c2ccc(O)c(O)c2)(C(=O)O)CC1O (centres undefined),.,.,.,.,5.7,.,.
Cc1nc2c3cc(F)ccc3n(Cc3ccc(F)cc3)c2s1,.,.,.,.,.,.,/
CCN(CC)c1ccc(/C=N/n2c(C)cc(C)cc2=O)cc1,.,.,.,.,5.1,.,.
Cc1cc(C(=O)N/N=C/c2ccc(O)c([N+](=O)[O-])c2)n[nH]1,.,.,.,.,6.8,.,6.0
COc1ccc(CNCC#CC2=CCCCC2)c(OC)c1,/,/,/,.,/,.,/
Cc1ccc(/C=N/N=C2/NC(=O)CS2)o1,.,.,.,.,5.5,.,.
COC(=O)[C@]12C[C@H](CC(=O)N3CCN(C(=O)C4CC4)CC3)C(=O)N(Cc3ccccc3)C1=C[C@H](COCc1ccccc1)O[C@@H]2C,/,/,/,.,/,.,/
O=C(N/N=C\c1ccc(O)c([N+](=O)[O-])c1)c1ccccc1-n1cccc1,.,.,.,.,6.6,.,.
CCc1ccc(S(=O)(=O)c2nnn3c2nc(NCCNC(C)=O)c2ccccc23)cc1,.,.,.,.,.,.,/
CN(C)CCN(Cc1cc2cc3c(cc2[nH]c1=O)OCCO3)C(=S)NCC1CCCO1 (centres undefined),.,.,.,.,5.2,.,.
CN(CC(=O)Nc1ccc(F)cc1)C(=O)CCc1nc2sc3c(c2c(=O)[nH]1)CCCC3,.,.,.,.,.,.,/
CCOc1cc(/C=C2/NC(=O)NC2=O)cc([N+](=O)[O-])c1O,.,.,.,.,5.6,.,.
CC(C)C[C@H]1CN([C@@H](Cc2ccccc2)CN2CCC[C@@H]2CN2C(=O)C(=O)NC[C@@H]2Cc2ccc(O)cc2)C(=O)C(=O)N1CC1CCCCC1,.,.,.,.,4.8,.,.
CCOC(=O)N1C(=O)C[C@](Sc2ccc(OC)cc2)(C(=O)N2CCN(C(C)=O)CC2)[C@H]1c1ccc(OC)cc1,/,/,/,.,/,.,/
Cc1c(CC(=O)NC(C)C)c(=O)oc2cc3c(cc12)CCC(C)(C)O3,.,.,.,.,.,.,/
COc1ccccc1/C=N/NC(=O)c1sc(C)nc1C,.,.,.,.,5.1,.,.
C(=C\c1ccco1)/C=N/n1cnnc1,.,.,.,.,4.7,.,5.7
Oc1ccc(C=NNC(=S)Nc2cccnc2)nc1,.,.,.,.,7.0,.,5.5
CNc1cncc(-c2cccc(NS(C)(=O)=O)c2)n1,.,.,.,.,5.8,.,.
CC(=O)c1cc(-c2ccccc2)n(CC(=O)NCc2ccccc2Cl)c1C,/,/,/,.,/,.,/
Cc1ccccc1CN1CCCCC(NC(=O)c2ccc(-c3ccccc3)cc2)C1=O (centres undefined),/,/,/,.,/,.,/
CCCCCCCCCCCCCCCCCCCCCC(=O)Nc1ccn([C@@H]2O[C@H](CO)[C@@H](O)[C@@H]2O)c(=O)n1,/,/,/,.,/,/,/
O=C(Nc1ccc(Cl)c(Cl)c1)C1CCCN1S(=O)(=O)c1cccc2cccnc12 (centres undefined),/,/,/,.,/,.,/

# From PubChem BioAssay
